# This is one part of a sample in which hits are shown more often than they occur.
# Lung fibro prol = blocks proliferation of human lung fibroblasts. LL 47 human lung fibroblast viability, ATP luminescence; hits give low values. viability, % at 10 µM. actives 1.1% (n = 85,000). AID 719;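 active = viability at or below 50% in the single dose screen; inactive = viability above 50%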;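 also: compound exposure lasted 72 h before the ATP readout; 100% = median luminescence of untreated cell-only wells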
#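 Test system: LL 47 human lung fibroblasts / Quantity: 1,150 cells in each well / Medium: IMEM growth medium with 15% fetal bovine serum / Incubation: 72 h compound exposure at 37 °C after overnight plating / Detection: CellTiter-Glo luminescence measuring cellular ATP / Read-out: % viability versus median cells-only luminescence / Benchmarks: cell-only wells, no compound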
# H69AR inhibit = blocks growth of human H69AR lung tumor cells; viability, % at 10 µM; AID 598; H69AR lung tumor viability, ATP luminescence, 72 h; hits give low values; actives 6% (n = 85,000);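 active = viability at or below 40%; inactive = viability above 40%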;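 also: multidrug resistant small cell line overexpressing MRP-1 efflux transporter; 100% = mean luminescence of untreated control wells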
# bCat KO growth = beta-catenin-lacking colon tumor cell growth suppression | HCT116 beta-catenin knockout viability, CellTiter-Glo, 60 h; hits give low values | viability, % at 10 µM | actives 1.5% (n = 140,000) | AID 818;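 active = viability at or under a set limit, the compound median less 4 SD, cut at about 6% in these data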;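 also: 0% = Hyamine 1622 control at 20 µM and 100% = untreated cell control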
# PTEN del growth = PTEN-deleted cell growth suppression | actives 1.2% (n = 140,000) | HCT116 PTEN-null viability, CellTiter-Glo, 60 h; hits give low values | viability, % at 10 µM;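 active = viability at or below a set limit, 4 SD under the median of all tested compounds, cut at about 3.7% in these data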;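 also: PTEN knockout HCT116 line with beta catenin targeted HCT116 as companion control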
# HUVEC prolif 384 = blocks proliferation of human endothelial cells; HUVEC proliferation, CellTiter-Glo luminescence, 72 h; hits give low values; viability, % at 10 µM (by protocol); actives 1.1% (n = 86,000); AID 648;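 active = viability at or below 30%; inactive = viability above 30%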;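 also: 100% = median luminescence of DMSO-only cell control wells on each plate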
# * hit, by the source's call; nt = no result given.
SMILES,Lung fibro prol,H69AR inhibit,bCat KO growth,PTEN del growth,HUVEC prolif 384
CC(=O)Nc1ccc(S(=O)(=O)Nc2nc3ccccc3nc2Nc2ccc3ccccc3c2)cc1,nt,nt,78,73,nt
Cc1cc(NCCCn2ccnc2)n2nc(-c3ccc(F)cc3)cc2n1,88,67,72,81,92
Cc1cccc(OCCCN2CCCCCC2)c1,105,83,97,90,106
O=C(/C=C/c1ccc(Cl)cc1)c1cccnc1,25*,38*,0.5*,0.7*,63
CC(/C=C1\N=C(SCc2ccccc2Cl)SC1=O)=C\c1ccccc1,nt,nt,84,87,nt
CCOC(=O)c1c(C)[nH]c(C(=O)CN2C(=O)NC(CC)(c3ccccc3)C2=O)c1C (stereo not drawn),94,37*,75,62,100
Cc1cccc(N2CCN(C(=O)c3ccc(Cl)c(S(=O)(=O)NCc4ccco4)c3)CC2)c1C,68,21*,10,9,55
CCOC(=O)N1CCN(C(=O)c2ccc3c(=O)n(CCC4=CCCCC4)c(=O)[nH]c3c2)CC1,89,39*,82,87,85
Cn1ccnc1SCC(=O)c1ccc(Br)cc1,96,29*,81,73,88
CCc1ccc2[nH]c(=O)c(CN(Cc3ccco3)S(=O)(=O)c3ccc4c(c3)OCCO4)cc2c1,73,23*,80,87,71
COc1ccc(CN(C(C)=O)c2cccc(C)c2C)cc1,82,19*,35,37,58
O=C(NC(=S)NC(c1ccccc1)c1ccncc1)c1ccccc1 (stereo not drawn),nt,nt,89,83,nt
CCN(CC)C(=O)C(Sc1ccccc1)c1ccccc1 (stereo not drawn),95,93,90,88,84
N#C/C(=C(/O)COC(=O)CCc1ccc(S(=O)(=O)N2CCOCC2)cc1)c1nc2ccccc2[nH]1,90,41,5.7*,4,76
COc1cc(CNCCc2ccc(S(N)(=O)=O)cc2)ccc1OCc1ccc(Cl)cc1,nt,nt,0.6*,0.6*,nt
COc1ccc(-n2nc3c(c2NC(=O)c2cc4ccccc4oc2=O)CS(=O)(=O)C3)cc1,100,90,nt,nt,82
COc1cc2c(cc1OC)C1(Nc3c-2c(Cc2ccccc2)nn3-c2ccccc2)C(=O)Nc2ccccc21 (stereo not drawn),85,26*,96,87,53
Cc1cc(C(=O)CSc2nnc(-c3cccnc3)n2-c2ccccc2F)c(C)n1C,93,34*,58,52,112
Cc1cc(=O)c2n(Cc3ccccc3Cl)nc[n+]2[nH]1,102,82,96,92,94
COc1ccc(C(C[N+](=O)[O-])c2c(-c3ccccc3)cc3ccccn23)cc1OC (stereo not drawn),66,26*,41,49,81
CCc1c(C(C)O)oc2ccc3c(C)cc(=O)oc3c12 (stereo not drawn),96,90,96,86,97
CCOC(=O)c1c(NC(C)=O)sc2c(OC)cccc12,97,84,74,73,96
CN(C)CCCN(C(=O)c1cc2ccccc2oc1=O)c1nc2c(F)cccc2s1,nt,nt,95,114,nt
Cc1ccc2[nH]c(=O)c(C3C(C#N)=C(N)Oc4c3ccc3cccnc43)cc2c1 (stereo not drawn),69,10*,10,8,4.9*
CCCS(=O)(=O)C(=C(Nc1ccccc1)Nc1ccccc1)S(=O)(=O)CCC,96,30*,94,90,82
SMILES,Lung fibro prol,H69AR inhibit,bCat KO growth,PTEN del growth,HUVEC prolif 384
NCCc1ccc(O)c(O)c1,nt,nt,5.8*,22,nt
N#Cc1c(NC(=O)CSc2ccccn2)oc(-c2ccccc2)c1-c1ccccc1,105,82,90,103,97
CN(Cc1ccccc1)c1nc(N)c([N+](=O)[O-])c(NCc2ccccc2)n1,nt,nt,74,64,nt
CC(C)Cn1c(N)c(C(=O)CSc2ccc3c(c2)OCCO3)c(=O)n(C)c1=O,84,88,24,37,80
COc1ccc(Nc2cc(C(=O)NCc3ccco3)c3ccccc3n2)c(OC)c1,nt,nt,86,95,nt
CC/C(=N\NC(=O)CSc1ncccn1)c1ccc2c(c1)OCCO2,nt,nt,96,102,nt
CCCCOc1ccc(-c2cc(C(=O)NNC(=S)NCC)c3ccccc3n2)cc1,nt,nt,1.6*,1.8*,nt
O=C(c1ccc(C#CC2(O)CCCCC2)cc1)N1CCN(C(c2ccccc2)c2ccccc2)CC1,100,34*,59,27,85
CCCNC(=O)CN(c1cccc(F)c1)S(C)(=O)=O,nt,nt,105,103,nt
S=c1[nH]ncn1/N=C/c1cccc(Oc2ccccc2)c1,100,1.7*,107,107,81
COc1ccc2c3c(cccc13)NN=C2C,26*,26*,nt,nt,3.0*
O=S(=O)(c1ccccc1)N1CCN=C1SCc1cccc(Cl)c1,nt,nt,78,76,nt
O/N=C(\c1ccc(Cl)cc1)c1cc2ccccc2o1,86,1.9*,38,43,43
CCOc1cc(-c2c(C)c(C)nc(N)c2C#N)ccc1O,99,70,100,103,87
c1ccc(-n2ncc3c(NCc4ccco4)ncnc32)cc1,92,28*,55,58,73
COc1nc(-c2ccccc2)ccc1-c1noc(-c2ccccc2)n1,102,72,96,95,93
Cc1ccc(CN2CCN(/N=C/c3sccc3C)CC2)c(C)c1,nt,nt,89,92,nt
c1ccc(Cn2ncc3c(NCc4ccco4)ncnc32)cc1,81,53,79,79,70
Cc1ccc(-c2noc(CCC(=O)NC3CCN(Cc4ccccc4)CC3)n2)cc1,99,85,39,45,95
CS(=O)(=O)c1ccc(Cl)c(NC(=O)CSc2nc3ccccc3c(=O)n2CCCN2CCOCC2)c1,nt,nt,93,93,nt
CC(=O)c1c(C(C)=O)c(C)n(Cc2ccccc2)c1C,96,97,82,87,99
O=C(COc1ccccc1)Nc1nnc(-c2ccc3c(c2)CCCC3)o1,99,76,102,108,91
O=C(Nc1ccc2oc(-c3ccccc3)nc2c1)c1ccccc1F,113,87,80,94,101
Cc1ccc2c(C)nc(Nc3nc(CSc4nnc(C)s4)cc(=O)[nH]3)nc2c1,46*,35*,80,87,17*
Cc1ccc(O)c(NC(=O)CCC2CCCCC2)c1,102,27*,98,87,93
O=C(CC(=O)c1ccccc1O)c1ccc(F)cc1,nt,nt,54,46,nt
COc1cc(OC)cc(-c2nc3cc(C)ccc3o2)c1,70,31*,72,66,65
CCCCCCCCOC(=O)C1=C(C)Nc2nnnn2C1c1cccs1 (stereo not drawn),100,62,65,67,2.5*
Cn1c(=O)c2c(-c3ccccc3)n(C3CCCCC3)cc2n(C)c1=O,86,37*,75,68,105

# High-throughput results as filed in PubChem BioAssay.
